Screening results (PubChem)
hERG rescue: compounds protecting human hERG from proarrhythmic drug block; Q12809; CHO-hERG, FluxOR thallium flux, dofetilide IC70 present; activation (rescue from dofetilide block), less the hit threshold, % at 10 µM; 310,000 tested, 0.51% active; AID 1511;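 active means activation above the mean of controls blocked by dofetilide plus 5 SD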;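 further: thallium influx through hERG after potassium depolarization seen as dye fluorescence rise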
KCNQ1 pot: potentiates or activates the human KCNQ1 potassium channel; CHO-K1 KCNQ1, thallium flux FluxOR fluorescence; hits give high values; B-score at 10 µM; 310,000 tested, 0.35% active;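 active means fluorescence ratio B-score, a plate-corrected score, at least three library SD, with initial intensity B-score within 5 SD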
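Assay system: CHO-K1 cells stably expressing KCNQ1; Medium: assay buffer with matched DMSO; Also added: K+/Tl+ depolarizing stimulus; Dosing: single dose; Timing: dye 90 min, compound 20 min, room temperature; Measured by: kinetic FluxOR thallium fluorescence, 10-s 1-Hz baseline, 110-s post-stimulus read; Read-out: peak-minus-minimum fluorescence over initial fluorescence, negative-control normalized, B-scored.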
KCNK3 inh: human KCNK3 channel inhibition, primary screen. O14649. CHO-KCNK3 thallium flux, FluxOR fluorescence; hits give low values. B-score at 10 µM. 340,000 tested, 0.84% active;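 active means B-score under library mean minus 4 SD, starting fluorescence ratio at most library mean plus 5 SD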;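 further: more negative B-score means stronger inhibition of thallium flux through KCNK3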
KCNQ1 block: human KCNQ1 channel inhibition; B-score at 10 µM; P51787; 310,000 tested, 1.3% active; AID 2642; CHO-K1 KCNQ1, FluxOR thallium flux fluorescence; hits give high values;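 active means compounds whose thallium flux B-score, printed positive for inhibition, exceeds three library SD while starting fluorescence stays within three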;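 further: channel opened by potassium depolarization with thallium stimulus after 20 min compound exposure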
KCNK9 inh: blocks the human KCNK9 two-pore domain potassium channel; 310,000 tested, 1.2% active; B-score at 10 µM; Q9NPC2; AID 488922; HEK293 KCNK9, FluxOR thallium flux fluorescence; hits give low values;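 active means ratio B-score over 3 SD below the library mean, with starting fluorescence within 5 SD of its mean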;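 further: negative B-score means less thallium flux so channel inhibition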
KCC2 mod: modulators of human KCC2 chloride dependent transport; Q9H2X9; KCC2 cells, thallium flux FluoZin-2 fluorescence; B-score of Tl+ flux slope (higher = more flux/activation; lower = inhibition) at 10 µM; 190,000 tested, 2.2% active; AID 1456;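 active means thallium flux slope and its plate-corrected score both differing from the plate sample mean at a set confidence after two filtering rounds, in either direction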;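 further: slope of fluorescence scaled to starting intensity during 10 to 20 s after thallium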
Target sequence (Q9H2X9 whole entry, looked up): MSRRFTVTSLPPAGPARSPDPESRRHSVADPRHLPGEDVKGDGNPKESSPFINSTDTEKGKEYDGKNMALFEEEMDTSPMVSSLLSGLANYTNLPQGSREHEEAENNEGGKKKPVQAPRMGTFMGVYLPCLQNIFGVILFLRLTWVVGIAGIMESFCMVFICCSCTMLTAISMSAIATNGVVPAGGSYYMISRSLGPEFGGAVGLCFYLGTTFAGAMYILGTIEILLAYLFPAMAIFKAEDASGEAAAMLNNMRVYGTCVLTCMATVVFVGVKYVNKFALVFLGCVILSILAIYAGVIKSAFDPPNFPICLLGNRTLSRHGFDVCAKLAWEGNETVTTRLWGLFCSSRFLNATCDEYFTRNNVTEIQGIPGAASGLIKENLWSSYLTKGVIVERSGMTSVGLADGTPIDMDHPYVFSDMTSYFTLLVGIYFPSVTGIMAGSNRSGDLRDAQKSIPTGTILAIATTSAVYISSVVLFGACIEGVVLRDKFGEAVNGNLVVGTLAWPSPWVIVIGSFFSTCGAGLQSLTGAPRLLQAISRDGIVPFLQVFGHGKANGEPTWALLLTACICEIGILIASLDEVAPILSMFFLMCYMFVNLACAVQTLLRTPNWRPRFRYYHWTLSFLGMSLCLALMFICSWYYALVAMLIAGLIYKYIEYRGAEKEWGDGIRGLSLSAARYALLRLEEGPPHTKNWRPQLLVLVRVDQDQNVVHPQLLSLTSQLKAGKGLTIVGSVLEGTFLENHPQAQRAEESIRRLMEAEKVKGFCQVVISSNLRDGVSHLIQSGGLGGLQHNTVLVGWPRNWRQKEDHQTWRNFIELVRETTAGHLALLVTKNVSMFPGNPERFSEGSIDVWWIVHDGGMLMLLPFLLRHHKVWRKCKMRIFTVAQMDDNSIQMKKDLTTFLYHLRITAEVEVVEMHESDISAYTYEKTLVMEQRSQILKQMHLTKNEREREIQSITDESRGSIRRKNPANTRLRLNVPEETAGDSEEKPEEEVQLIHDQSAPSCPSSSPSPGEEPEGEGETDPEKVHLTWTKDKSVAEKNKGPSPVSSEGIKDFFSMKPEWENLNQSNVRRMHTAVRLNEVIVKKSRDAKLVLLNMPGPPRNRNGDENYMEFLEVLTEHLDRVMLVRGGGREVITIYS
KCNK9 block conf: human KCNK9 inhibitor confirmation. shares compounds with KCNK9 inh. inhibition, % at 10 µM. HEK293 KCNK9 cells, FluxOR thallium flux fluorescence. 4,900 tested, 43% active. AID 492992;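 active means thallium signal inhibited by more than 5 SD of the compound-free buffer control wells, on both duplicate plates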;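 further: 0% = assay buffer control wells without compound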
Kir21 sel: selectivity of KCNK9 modulators against mouse Kir2.1 | shares compounds with KCNK9 inh | Kir2.1 cells, FluxOR thallium flux fluorescence | inhibition, % at 10 µM | 4,900 tested, 4% active;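 active means thallium signal drop more than 5 SD beyond the mean of the no-compound control wells, seen in both duplicate plates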;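 further: signal is fluorescence rise after thallium addition divided by baseline fluorescence; plate controls were assay buffer only for no effect and full block by chlorpromazine control for full effect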
KCNK9 uninduced: second counter-screen for KCNK9 modulators: effect in non-induced cells | shares compounds with KCNK9 inh | non-induced KCNK9-HEK293, FluxOR thallium flux | inhibition, % at 10 µM | 4,900 tested, 40% active;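 active means thallium signal drop beyond 5 SD of the untreated control mean, on both duplicate plates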;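 further: plate controls were buffer only IC0 wells for no effect and SID17386958 at its maximal inhibitory level for full effect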
An asterisk follows results filed as active; i = inactive; . = not tested or not shown. Most compounds without a hit are left out; they make up all but 4.1% or so of the library.

SMILES | hERG rescue | KCNQ1 pot | KCNK3 inh | KCNQ1 block | KCNK9 inh | KCC2 mod | KCNK9 block conf | Kir21 sel | KCNK9 uninduced
COc1ccc(Cl)cc1NC(=O)CSc1nc(N2CCCCC2)nc(N2CCCCC2)n1 | -2.3 | i | i | i | -10.9* | . | 35.5%* | i | 25.5%*
COc1cc(C)c(NC(=O)C(=S)NCc2ccccc2)cc1C | 3.0 | i | i | i | i | 0.0263 | i | i | 27.0%*
COc1ccccc1Nc1cc(C(=O)N2CCc3ccccc3C2)c2ccccc2n1 | -15.7 | i | . | i | i | -1.41 | . | . | .
COc1cc(OC)cc(-c2cc3nc4c(c(N5CCN(c6ncccn6)CC5)n3n2)CCCC4)c1 | -9.9 | i | -10.2* | i | -8.3* | -1.37 | 31.0%* | i | 34.0%*
O=C(NCCC1=CCCCC1)NC12CC3CC(CC(C3)C1)C2 | -22.1 | i | i | 6* | i | -0.0259 | i | i | i
COc1ccccc1-c1nc(C#N)c(N2CCc3ccccc3C2)o1 | -14.7 | i | -13.1* | i | -20.9* | . | 67.0%* | i | i
Cc1ccnc(NC(=O)c2cnc(Cl)c(Cl)c2)c1 | -8.6 | i | i | i | i | . | . | . | .
Cc1cccc(C2(c3cccc(C)c3)OC(=O)c3ccccc32)c1 | -13.0 | i | i | i | -18.6* | 0.696 | 78.0%* | i | 43.0%*
CC(C)CCNC(=O)c1onc(CSc2ccc(F)cc2)c1C(=O)NCCC(C)C | -2.5 | i | i | 7* | i | . | i | i | i
CC(=O)Nc1ccc2nc(-c3cccn3C)[nH]c2c1 | -4.3 | i | i | i | i | . | . | . | .
O=c1ccc(-c2ccc(S(=O)(=O)Nc3cccc(Br)c3)o2)n[nH]1 | -5.9 | i | i | i | i | . | . | . | .
C=CCn1c(SCC)nc2sc3c(c2c1=O)CCc1ccccc1-3 | -10.4 | i | i | i | i | 0.771 | . | . | .
Cc1ccc(-n2c(C)nn(CC3CC3)c2=O)cc1 | -10.2 | i | i | i | i | -0.19 | . | . | .
CCN(N=O)[C@@H](Cc1ccccc1)CN(N=O)[C@@H](Cc1ccccc1)CN(C)N=O | -6.8 | i | i | i | i | -0.499 | . | . | .
COc1ccccc1N1CCN(C(=O)c2ccccc2N(C)S(=O)(=O)c2ccc(C)cc2)CC1 | -22.7 | i | i | i | i | . | . | . | .
CCC(c1nnnn1CCc1ccccc1)N(Cc1ccco1)Cc1cc2cccc(C)c2[nH]c1=O (centres undefined) | -11.5 | i | i | 7* | -10.5* | -0.262 | 33.0%* | i | 29.5%*
O=C(CN1CCC(Cc2ccccc2)CC1)NC(=O)NC1CCCCC1 | -15.0 | i | i | i | i | 0.356 | i | i | i
CC(C)CCNC(=O)c1onc(CSc2ccc(F)c(F)c2)c1C(=O)NCCC(C)C | -5.1 | i | i | i | i | 0.124 | i | i | i
COCCNC(=O)C(c1cccnc1)N(Cc1ccc(C)cc1)C(=O)Cn1nnc2ccccc21 (centres undefined) | -10.1 | i | i | i | i | -0.948 | . | . | .
COc1ccc(/C=C2\SC(=O)N(CC(=O)Nc3ccccc3O)C2=O)cc1OC | -9.2 | i | i | i | i | . | . | . | .
COc1ccc(CCN2CC(C(=O)Nc3nccs3)CC2=O)cc1OC (centres undefined) | . | . | i | . | . | . | . | . | .
COc1ccc(CCNC(=O)COc2cccc(-n3cnnn3)c2)cc1 | . | . | i | . | . | . | . | . | .
CCOC(=O)C1CCN(C(=O)c2ccc(Oc3cc(Cl)cc(Cl)c3)o2)CC1 | -0.6 | i | i | i | i | -0.776 | i | i | i
CSc1nnc(C)c(/C=C/Nc2ccc(F)cc2F)n1 | -6.1 | i | i | i | i | -0.011 | . | . | .
Cc1ccc(C(=O)N2CCCC(N3CCN(c4ccccc4F)CC3)C2)s1 (centres undefined) | -9.1 | i | i | i | i | . | i | i | i
SMILES | hERG rescue | KCNQ1 pot | KCNK3 inh | KCNQ1 block | KCNK9 inh | KCC2 mod | KCNK9 block conf | Kir21 sel | KCNK9 uninduced
Cc1onc(-c2ccc(Cl)cc2)c1-c1ccnn1S(=O)(=O)c1cccc(C(F)(F)F)c1 | -12.5 | i | i | i | -11* | -0.589 | 55.0%* | i | 47.0%*
CCOc1ccc(-c2cc3nc(C4CCN(C(=O)OC(C)(C)C)CC4)c(C(=O)O)cn3n2)cc1 | -19.1 | i | i | i | i | -0.365 | i | i | 34.5%*
Oc1[nH]c2ccccc2c1N=NC(=S)N1CCOCC1 | -20.7 | i | i | i | -12.7* | . | 54.5%* | i | 45.0%*
Cc1nc(SCc2ccccc2C#N)n[nH]1 | -6.5 | i | i | i | i | . | . | . | .
Cc1cccc2sc(NNC(=O)c3ccc(S(=O)(=O)N4CCc5ccccc5C4)cc3)nc12 | -4.3 | i | i | i | i | -0.574 | i | i | i
CC1CCN(C(=S)c2cn(Cc3ccc(F)cc3)c3ccccc23)CC1 | -4.8 | i | i | i | -11* | 0.736 | 44.0%* | i | 38.0%*
CCOC(=O)c1c(CSc2ccccc2)n(C)c2ccc(O)c(CN3CCOCC3)c12 | -27.5 | i | i | i | i | -0.126 | . | . | .
O=C1CC(NCCc2ccccc2)C(=O)N1CCc1ccccc1 (centres undefined) | -8.3 | i | i | i | i | -0.346 | . | . | .
O=[N+]([O-])c1cccc(-c2cc3ccccc3[nH]2)c1 | -15.6 | i | i | i | i | . | . | . | .
Cc1ccccc1N1CCN(C2CCCN(C(=O)c3csc(C(C)C)n3)C2)CC1 (centres undefined) | -14.7 | i | i | i | i | . | i | i | i
CC(=O)c1cccc(-n2c(CCC(=O)O)ccc2-c2ccc(C)cc2)c1 | 1.9 | i | i | i | -15.4* | . | i | i | i
CCCNC(=O)c1onc(CSc2ccc(F)c(F)c2)c1C(=O)NCCC | -6.6 | i | . | i | i | . | . | . | .
CCOC(=O)CN(C(=O)COC(=O)C1=NNC(=O)CC1)c1ccc(F)cc1 | . | . | i | . | . | . | . | . | .
